# Published values from different studies.
# Lines come from different studies, so protocols differ.
# Target: Insulin receptor (INSR, Homo sapiens, UniProt P06213)
SMILES,test,conditions,remaining binding [%]
Cc1cc(-n2nc(Cc3cc(F)cc(C(F)(F)F)c3)nc2C)ccc1C(N)=O,"cell-free assay, competition with immobilised ligand",1 µM,99
N#Cc1ccccc1CSc1nnc2c(n1)[nH]c1ccccc12,"binding, competition with immobilised ligand",10 µM,88
O=C(c1ccc(Nc2ncc(Cl)c(-c3ccc(Cl)s3)n2)cc1)N1CCC(N2CCCC2)CC1,"binding, competition with immobilised ligand",1 µM,2.3
CN(C)c1nccc(-c2cnc3ncccn23)n1,binding,1 µM,70
CC(=O)C1=C(C)N(c2cccc(C(F)(F)F)c2)C(=O)N[C@@H]1c1ccc(C#N)nc1,"cell-free assay, competition with immobilised ligand",1 µM,89.3
C[C@@H]1CN(c2ccc3ncc(-c4ccc5[nH]nc(C6CC6)c5c4)n3n2)C[C@H](C)O1,"binding, competition with immobilised ligand",50 nM,100
c1cncc(-c2cccc(Nc3nccc(NC4CCCCC4)n3)c2)c1,"binding, competition with immobilised ligand",10 µM,27
CCCOc1ccc([C@@H]2[C@@H](C(=O)O)[C@H](c3ccc4c(c3)OCO4)CN2CC(=O)Nc2c(CC)cccc2CC)cc1,"cell-free assay, competition with immobilised ligand",1 µM,89
CCN1CCN(Cc2ccc(C(=O)Nc3ccc(C)c(Oc4ccc5c(c4)CC(=O)N5)c3)cc2C(F)(F)F)CC1,"binding, competition with immobilised ligand",1 µM,77
Nc1c(C(=O)NCc2ccc(C(=O)NCCCC3CCCCC3)cc2)cnn1-c1ccccc1,"cell-free assay, competition with immobilised ligand",0.1 µM,100
C=CC(=O)N1CCC(C(=O)NCC(=O)N2CCN(c3nc(-c4cnc(N)nc4C(F)F)nc(N4CCOCC4)n3)CC2)CC1,"binding, competition with immobilised ligand",1 µM,99
CN(C)c1ncc(F)c(-c2cnn3ncccc23)n1,binding,1 µM,81
COc1ccc2c(c1)O[C@@H](c1ccc(OC)c(OC)c1)C[C@H]2NC(=O)C1(c2ccc3c(c2)OC(F)(F)O3)CC1,"cell-free assay, competition with immobilised ligand",1 µM,79
O=C(NCC1CCOCC1)c1n[nH]cc1NC(=O)c1c(F)cccc1F,"binding, competition with immobilised ligand",1 µM,100
CNC(=O)[C@@H]1CC[C@@H](n2c(-c3ccc4cnccc4c3)nc3ccc(C(=O)NCc4cccc(C(N)=O)c4)cc32)C1,"binding, competition with immobilised ligand",1 µM,92
F[C@@H]1CCN(c2nccc(-c3cnn4ncccc34)n2)C1,binding,1 µM,91
O=C(NCCCN1CCOCC1)c1ccc(Nc2nccc(-c3cc4ccccc4s3)n2)cc1,"binding, competition with immobilised ligand",1 µM,95
N[C@H]1CCN(c2nccc(-c3cnn4ncccc34)n2)C1,binding,1 µM,85
Cc1cc(NC(=O)c2cccc(S(F)(F)(F)(F)F)c2)cc(-n2ccn3nc(-c4cccnc4)cc23)c1,"cell-free assay, competition with immobilised ligand",1 µM,100
C[C@H]1CCN(c2nccc(-c3cnn4ncccc34)n2)C1,binding,1 µM,69
Cn1nc(C(F)(F)F)cc1-c1cnc(N2CCc3cc(S(=O)(=O)Nc4c(F)cc(Cl)cc4F)cc(N4CCCC4=O)c32)nc1,"cell-free assay, competition with immobilised ligand",1 µM,89
Cc1cnn2ncc(-c3ccnc(N(C)C)n3)c2c1,binding,1 µM,68
CC(=O)N1CCC(c2ccc(C(=O)NC3=NCCN3)cc2C(F)(F)F)CC1,"cell-free assay, competition with immobilised ligand",1 µM,100
CN(CCCC(F)(F)F)c1nccc(-c2cnn3ncccc23)n1,binding,1 µM,78
Cc1cnc(Nc2ccc(C(=O)N3CCC(N4CCCC4)CC3)cc2)nc1-c1cc2ccccc2s1,"binding, competition with immobilised ligand",1 µM,7.8
